Laboratory results reported in ChEMBL document CHEMBL3091284, “Hygrocins C-G, cytotoxic naphthoquinone ansamycins from gdmAI-disrupted Streptomyces sp. LZ35” (J Nat Prod, 2013).
Activity calls are given as the source filed them. The calls are words filed in the database; no cut-off is given here.

Tests used:
Format in all cases: functional, cell-based
[1] = Cytotoxicity against human MDA-MB-431 cells by MTT assay
Method in brief: (§1)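 MTT viability/proliferation assay on human cancer lines (breast MDA-MB-431, prostate PC3, alveolar basal epithelial A549, colorectal SW620, hepatocellular HepG2). Compounds tested up to a maximum of 10 μM, with activity judged relative to control and IC50 derived. Cisplatin at 5 μg/mL served as positive control.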

PC-3 [2] = assay: Cytotoxicity against human PC3 cells by MTT assay; method in brief: as §1
PC-3 [3] = assay: Cytotoxicity against human PC3 cells assessed as growth inhibition up to 10 uM by MTT assay; method in brief: as §1
Homo sapiens = species: Homo sapiens; assay: Cytotoxicity against human MDA-MB-431 cells assessed as growth inhibition up to 10 uM by MTT assay; method in brief: as §1
A549 = assay: Cytotoxicity against human A549 cells assessed as growth inhibition up to 10 uM by MTT assay; method in brief: as §1
SW-620 = assay: Cytotoxicity against human SW620 cells assessed as growth inhibition up to 10 uM by MTT assay; method in brief: as §1
HepG2 = assay: Cytotoxicity against human HepG2 cells assessed as growth inhibition up to 10 uM by MTT assay; method in brief: as §1

SMILES | IC50 [1] | IC50 (PC-3 [2]) | growth inhibition (GI) (PC-3 [3]) | growth inhibition (GI) (Homo sapiens) | growth inhibition (GI) (A549) | growth inhibition (GI) (SW-620) | growth inhibition (GI) (HepG2)
CC[C@@H]1/C=C/[C@H](O)[C@H](C)OC(=O)/C(C)=C\[C@@H]2C(=O)NC3=CC(=O)c4c(cc(C)c(O)c4C(=O)CC1)[C@@]32O | 3 µM | 5 µM | – | – | – | – | –
CC[C@@H]1/C=C/[C@H](O)[C@H](C)OC(=O)/C(C)=C\[C@H]2C(=O)NC3=CC(=O)c4c(cc(C)c(O)c4C(=O)CC1)[C@@]32O | 0.5 µM | 1.9 µM | – | – | – | – | –
CCC1/C=C/[C@H](O)[C@H](C)OC(=O)[C@@]2(C)C=CC(=O)NC3=C2C(=O)c2c(cc(C)c(O)c2C(=O)CC1)C3=O (stereo partly specified) | – | – | inactive | inactive | inactive | inactive | inactive
CC[C@@H]1/C=C/[C@H](O)[C@H](C)OC(=O)/C(C)=C/[C@@H]2C(=O)NC3=CC(=O)c4c(cc(C)c(O)c4C(=O)CC1)[C@@]32O | – | – | inactive | inactive | inactive | inactive | inactive
CCC1/C=C/[C@H](C(C)O)OC(=O)[C@@]2(C)C=CC(=O)NC3=C2C(=O)c2c(cc(C)c(O)c2C(=O)CC1)C3=O (stereo partly specified) | – | – | inactive | inactive | inactive | inactive | inactive
CC[C@@H]1/C=C/[C@H](C(C)O)OC(=O)/C(C)=C\[C@H]2C(=O)NC3=CC(=O)c4c(cc(C)c(O)c4C(=O)CC1)[C@@]32O (stereo partly specified) | 3.3 µM | 4.5 µM | – | – | – | – | –
